{"source": "paper PMC2233693", "about": "(The Journal of General Physiology, 2000)", "format_in_all_cases": "biochemical", "key": {"[1]": {"molecular_target": "T1, E340G mutant bovine olfactory CNG channel (Bos taurus, UniProt Q03041, E340G)", "T1 sequence (Q03041 1-663 E340G)": "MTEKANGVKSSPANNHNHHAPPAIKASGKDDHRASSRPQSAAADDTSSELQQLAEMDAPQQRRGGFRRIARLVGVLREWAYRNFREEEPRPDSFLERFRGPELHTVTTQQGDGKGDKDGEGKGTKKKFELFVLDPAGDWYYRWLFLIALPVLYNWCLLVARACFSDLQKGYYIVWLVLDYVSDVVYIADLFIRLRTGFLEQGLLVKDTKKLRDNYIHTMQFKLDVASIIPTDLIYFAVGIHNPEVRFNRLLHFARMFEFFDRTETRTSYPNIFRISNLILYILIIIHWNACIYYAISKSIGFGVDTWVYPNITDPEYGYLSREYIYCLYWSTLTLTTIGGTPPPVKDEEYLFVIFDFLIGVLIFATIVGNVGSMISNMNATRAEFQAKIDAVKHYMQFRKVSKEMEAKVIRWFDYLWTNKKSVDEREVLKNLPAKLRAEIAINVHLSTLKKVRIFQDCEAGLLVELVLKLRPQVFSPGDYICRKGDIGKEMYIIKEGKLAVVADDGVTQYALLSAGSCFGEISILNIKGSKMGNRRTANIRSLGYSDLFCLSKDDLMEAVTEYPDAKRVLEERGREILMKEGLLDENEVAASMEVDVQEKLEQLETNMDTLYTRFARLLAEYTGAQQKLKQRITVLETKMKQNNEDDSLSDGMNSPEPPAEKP", "assay": "Blockage of macroscopic current by external Ca2+ or Mg2+, outside-out patches", "details": "for Ki: mean ± SD", "summary_of_the_method": "(§1)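 Xenopus oocytes injected with wild-type or mutant channel mRNA; outside-out patches with 100 μM cGMP in the pipette. Bath: 110 mM NaCl, 2 mM EDTA, 10 mM HEPES, pH 7.4, plus Ca2+ (NTA-buffered) or Mg2+ (EDTA-buffered); unbuffered above 0.1 mM. Five 1-s ramps (−80 to +80 mV) averaged, leak subtracted. Current normalised to divalent-free current at the same voltage, Hill-fitted per patch; Ki and n given as mean ± SD.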"}, "[2]": {"molecular_target": "T1, E340G mutant bovine olfactory CNG channel", "assay": "Divalent cation permeation, outside-out patches in bi-ionic conditions", "details": "for reversal potential, V rev: internal Na", "summary_of_the_method": "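Outside-out oocyte patches; the pipette held 1 mM cGMP and 110 mM NaCl. External 110 mM NaCl was replaced by 73.3 mM CaCl2 or MgCl2. From a 0 mV holding potential, 150-ms steps were given from −80 to +80 mV in 20-mV increments. I_Ca/I_Na was taken at −80 mV, and reversal potential under bi-ionic conditions (internal Na+, external divalent); mean ± SD.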"}, "[3]": {"molecular_target": "T2, E340N mutant bovine olfactory CNG channel (Bos taurus, UniProt Q03041, E340N)", "T2 sequence (Q03041 1-663 E340N)": "T1 sequence (Q03041 1-663 E340G) with G340N"}, "[4]": {"molecular_target": "T3, E340D mutant bovine olfactory CNG channel (Bos taurus, UniProt Q03041, E340D)", "T3 sequence (Q03041 1-663 E340D)": "T1 sequence (Q03041 1-663 E340G) with G340D", "assay": "Blockage of macroscopic current by external Ca2+ or Mg2+, outside-out patches", "details": "for Ki: mean ± SD", "summary_of_the_method": "as §1"}, "[5]": {"molecular_target": "T1, E340G mutant bovine olfactory CNG channel"}, "[6]": {"molecular_target": "T3, E340D mutant bovine olfactory CNG channel"}, "[7]": {"details": "read-out: K 1/2,cG, −80 mV, single patch, Fig. 1 fit"}, "[8]": {"details": "−80 mV, single patch, Fig. 1 fit"}}, "note": "Changes are numbered by the printed parent chain. Where two headings read alike, the source gives them in different places."}
{"smiles": "[Ca+2]", "note": "[Ca^2+]", "values": [{"measurement": "n, Hill coefficient of blockage", "setting": "[1]; external Ca2+, +80 mV", "result": "0.6 ± 0.2"}, {"measurement": "Ki", "setting": "[1]; external Ca2+, +80 mV", "result": "26000 ± 9800", "unit": "µM"}, {"measurement": "n, Hill coefficient of blockage", "setting": "[1]; external Ca2+, −80 mV", "result": "0.4 ± 0.1"}, {"measurement": "Ki", "setting": "[1]; external Ca2+, −80 mV", "result": "6300 ± 2500", "unit": "µM"}, {"measurement": "reversal potential, V rev", "setting": "[2]; external Ca2+", "result": "24 ± 5", "unit": "mV"}, {"measurement": "I Ca/I Na", "setting": "[2]; −80 mV, external 73.3 mM CaCl2 vs 110 mM NaCl", "result": "0.16 ± 0.03"}, {"measurement": "effect of external Ca2+ on K 1/2 for cAMP or cGMP", "setting": "[3]; 1 mM Ca2+ in the patch pipette", "result": "did not significantly affect K 1/2"}, {"measurement": "n, Hill coefficient of blockage", "setting": "[4]; external Ca2+, +80 mV", "result": "1.3 ± 0.5"}, {"measurement": "Ki", "setting": "[4]; external Ca2+, +80 mV", "result": "18 ± 10", "unit": "µM"}, {"measurement": "n, Hill coefficient of blockage", "setting": "[4]; external Ca2+, −80 mV", "result": "1.2 ± 0.5"}, {"measurement": "Ki", "setting": "[4]; external Ca2+, −80 mV", "result": "47 ± 7", "unit": "µM"}, {"measurement": "effect of external Ca2+ on K 1/2 for cAMP or cGMP", "setting": "[5]; 1 mM Ca2+ in the patch pipette", "result": "did not significantly affect K 1/2"}]}
{"smiles": "[Mg+2]", "note": "[Mg^2+]", "values": [{"measurement": "n, Hill coefficient of blockage", "setting": "[1]; external Mg2+, +80 mV", "result": "0.8 ± 0.2"}, {"measurement": "Ki", "setting": "[1]; external Mg2+, +80 mV", "result": "9500 ± 3900", "unit": "µM"}, {"measurement": "n, Hill coefficient of blockage", "setting": "[1]; external Mg2+, −80 mV", "result": "0.7 ± 0.1"}, {"measurement": "Ki", "setting": "[1]; external Mg2+, −80 mV", "result": "1100 ± 300", "unit": "µM"}, {"measurement": "reversal potential, V rev", "setting": "[2]; external Mg2+", "result": "45 ± 15", "unit": "mV"}, {"measurement": "n, Hill coefficient of blockage", "setting": "[4]; external Mg2+, +80 mV", "result": "0.9 ± 0.2"}, {"measurement": "Ki", "setting": "[4]; external Mg2+, +80 mV", "result": "155 ± 56", "unit": "µM"}, {"measurement": "n, Hill coefficient of blockage", "setting": "[4]; external Mg2+, −80 mV", "result": "0.7 ± 0.2"}, {"measurement": "Ki", "setting": "[4]; external Mg2+, −80 mV", "result": "53 ± 17", "unit": "µM"}]}
{"smiles": "Nc1nc2c(ncn2[C@@H]2O[C@@H]3COP(=O)(O)O[C@H]3[C@H]2O)c(=O)[nH]1", "note": "[cGMP]", "values": [{"measurement": "n(−80 mV), Hill coefficient", "setting": "[6]; cGMP", "result": "2.6 ± 0.4"}, {"measurement": "I(−80 mV)/I(+80 mV)", "setting": "[6]; cGMP-gated current", "result": "1.30 ± 0.10"}, {"measurement": "EC50", "setting": "[6]; read-out: K 1/2, cGMP, +80 mV", "result": "4.8 ± 1.1", "unit": "µM"}, {"measurement": "EC50", "setting": "[6]; read-out: K 1/2, cGMP, −80 mV", "result": "4.9 ± 1.1", "unit": "µM"}, {"measurement": "EC50", "setting": "[6]; [7]", "result": 4.5, "unit": "µM"}, {"measurement": "n cG", "setting": "[6]; [8]", "result": 2.7}, {"measurement": "n(−80 mV), Hill coefficient", "setting": "[3]; cGMP", "result": "2.1 ± 0.3"}, {"measurement": "I(−80 mV)/I(+80 mV)", "setting": "[3]; cGMP-gated current", "result": "0.55 ± 0.10"}, {"measurement": "EC50", "setting": "[3]; read-out: K 1/2, cGMP, +80 mV", "result": "5.6 ± 1.8", "unit": "µM"}, {"measurement": "EC50", "setting": "[3]; read-out: K 1/2, cGMP, −80 mV", "result": "7.6 ± 4", "unit": "µM"}, {"measurement": "EC50", "setting": "[3]; [7]", "result": 6.6, "unit": "µM"}, {"measurement": "n cG", "setting": "[3]; [8]", "result": 2.3}, {"measurement": "n(−80 mV), Hill coefficient", "setting": "[5]; cGMP", "result": "1.8 ± 0.4"}, {"measurement": "I(−80 mV)/I(+80 mV)", "setting": "[5]; cGMP-gated current", "result": "0.79 ± 0.09"}, {"measurement": "EC50", "setting": "[5]; read-out: K 1/2, cGMP, +80 mV", "result": "13 ± 1.5", "unit": "µM"}, {"measurement": "EC50", "setting": "[5]; read-out: K 1/2, cGMP, −80 mV", "result": "15 ± 1.6", "unit": "µM"}, {"measurement": "EC50", "setting": "[5]; [7]", "result": 18.5, "unit": "µM"}, {"measurement": "n cG", "setting": "[5]; [8]", "result": 1.6}]}
